In ChEMBL document CHEMBL4229499, “Development of novel silanol-based human pregnane X receptor (PXR) agonists with improved receptor selectivity” (Bioorg Med Chem, 2018):

How the values were obtained:
[1] = Octanol/water partition co-efficient, log P of the compound by HPLC method; format: physicochemical
[2] = target: T1, Nuclear receptor subfamily 1 group I member 2 (Homo sapiens, UniProt O75469); experiment: Agonist activity at VP16-fused human PXR expressed in HEK293 cells after 24 hrs by luciferase reporter gene assay; format: cell-based
T1 sequence (O75469 whole entry): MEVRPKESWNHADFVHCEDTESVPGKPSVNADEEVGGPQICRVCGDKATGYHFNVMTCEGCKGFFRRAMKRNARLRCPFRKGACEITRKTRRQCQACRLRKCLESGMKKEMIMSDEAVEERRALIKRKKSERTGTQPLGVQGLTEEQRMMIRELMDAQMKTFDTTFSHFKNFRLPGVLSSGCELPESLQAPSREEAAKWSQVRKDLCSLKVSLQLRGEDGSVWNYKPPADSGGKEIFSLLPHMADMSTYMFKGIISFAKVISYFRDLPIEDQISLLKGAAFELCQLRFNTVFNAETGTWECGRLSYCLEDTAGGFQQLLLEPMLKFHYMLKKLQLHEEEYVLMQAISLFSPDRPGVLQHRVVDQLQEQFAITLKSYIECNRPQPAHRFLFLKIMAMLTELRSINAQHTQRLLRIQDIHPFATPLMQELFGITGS
Outline: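 HEK293 cells grown in DMEM with 5% FBS and penicillin/streptomycin at 37 °C, 5% CO₂. Seeded at 20% confluence 24 h before calcium-phosphate co-transfection with 150 ng receptor expression plasmid (PXR as a VP16 fusion), 500 ng luciferase reporter and 10 ng β-gal vector. Luciferase was normalized to β-galactosidase, in triplicate transfections.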

[3] = target: T2, Nuclear receptor ROR-alpha (Homo sapiens, UniProt P35398); experiment: Inhibition of human RORalpha1 expressed in HEK293 cells after 24 hrs by luciferase reporter gene assay; format: cell-based
T2 sequence (P35398 whole entry): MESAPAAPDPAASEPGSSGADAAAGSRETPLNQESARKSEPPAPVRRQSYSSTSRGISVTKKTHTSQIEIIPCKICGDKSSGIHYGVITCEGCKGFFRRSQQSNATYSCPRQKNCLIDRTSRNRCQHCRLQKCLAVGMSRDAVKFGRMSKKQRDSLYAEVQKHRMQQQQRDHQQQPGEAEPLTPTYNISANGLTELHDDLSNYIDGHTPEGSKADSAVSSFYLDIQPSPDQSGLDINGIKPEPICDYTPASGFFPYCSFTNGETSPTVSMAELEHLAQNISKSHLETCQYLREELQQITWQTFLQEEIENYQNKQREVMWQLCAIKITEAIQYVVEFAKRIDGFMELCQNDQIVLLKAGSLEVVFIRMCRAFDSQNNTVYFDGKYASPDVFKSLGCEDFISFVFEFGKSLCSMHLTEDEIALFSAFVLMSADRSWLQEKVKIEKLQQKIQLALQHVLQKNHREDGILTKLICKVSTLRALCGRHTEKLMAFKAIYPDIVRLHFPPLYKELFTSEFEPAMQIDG

[4] = target: T3, Nuclear receptor ROR-gamma (Homo sapiens, UniProt P51449); experiment: Inhibition of human RORgamma1 expressed in HEK293 cells after 24 hrs by luciferase reporter gene assay; format: cell-based
T3 sequence (P51449 whole entry): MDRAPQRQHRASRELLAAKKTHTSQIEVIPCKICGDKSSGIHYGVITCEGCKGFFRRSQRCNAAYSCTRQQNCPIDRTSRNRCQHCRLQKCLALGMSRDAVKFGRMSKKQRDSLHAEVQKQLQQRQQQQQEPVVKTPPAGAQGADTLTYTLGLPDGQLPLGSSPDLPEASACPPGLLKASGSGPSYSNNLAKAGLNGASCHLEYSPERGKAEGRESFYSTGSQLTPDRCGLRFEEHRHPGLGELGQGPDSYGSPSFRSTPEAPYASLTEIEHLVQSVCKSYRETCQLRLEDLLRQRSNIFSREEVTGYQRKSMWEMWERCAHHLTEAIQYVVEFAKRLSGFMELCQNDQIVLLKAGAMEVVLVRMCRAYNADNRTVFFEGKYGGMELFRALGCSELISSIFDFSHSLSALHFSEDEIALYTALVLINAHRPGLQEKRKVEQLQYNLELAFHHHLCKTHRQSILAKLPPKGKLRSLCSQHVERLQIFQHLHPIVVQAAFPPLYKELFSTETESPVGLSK

[5] = target: T4, Nuclear receptor ROR-alpha (Homo sapiens) (UniProt P35398); experiment: Agonist activity at human RORalpha1 expressed in HEK293 cells after 24 hrs by luciferase reporter gene assay; format: cell-based
T4 sequence (whole entry): T2 sequence (P35398 whole entry)

[6] = target: T5, Nuclear receptor ROR-gamma (Homo sapiens) (UniProt P51449); experiment: Agonist activity at human RORgamma1 expressed in HEK293 cells after 24 hrs by luciferase reporter gene assay; format: cell-based
T5 sequence (whole entry): T3 sequence (P51449 whole entry)

Row | Structure (SMILES) | logP [1] | EC50 ([2]; read-out: EC50) [µM] | IC50 ([3]; read-out: IC50) [µM] | IC50 ([4]; read-out: IC50) [µM] | IC50 ([3]; hek293) | IC50 ([4]; hek293) | EC50 ([2]; hek293) | Activity [5] [%] | Activity [6] [%]
1 | C[Si](C)(O)c1ccc(N(Cc2ccccc2)S(=O)(=O)c2ccccc2)cc1 | 3.92 | 3.2 | > 30 | > 30 | – | – | – | – | –
2 | C[Si](C)(O)c1ccc(N(CC(F)(F)F)S(=O)(=O)c2ccccc2)cc1 | – | 0.63 | > 30 | 11 | – | – | – | – | –
3 | CCCCN(c1ccc([Si](C)(C)O)cc1)S(=O)(=O)c1ccccc1 | 4.05 | 6.5 | > 30 | > 30 | – | – | – | – | –
4 | C[Si](C)(O)c1ccc(NS(=O)(=O)c2ccccc2)cc1 | 2.22 | 2.4 | – | – | Not Active | Not Active | – | – | –
5 | CCN(c1ccc([Si](C)(C)O)cc1)S(=O)(=O)c1ccccc1 | 3.2 | 1.9 | > 30 | > 30 | – | – | – | – | –
6 | COC(=O)CN(c1ccc(C(C)(C)O)cc1)S(=O)(=O)c1ccccc1 | 2.35 | – | – | > 30 | Not Active | – | Not Active | – | –
7 | CN(c1ccc([Si](C)(C)O)cc1)S(=O)(=O)c1ccccc1 | 2.9 | 3.4 | – | – | – | – | – | 53 | 54
8 | CC(C)(O)c1ccc(N(CC(F)(F)F)S(=O)(=O)c2ccccc2)cc1 | – | – | – | > 30 | Not Active | – | Not Active | – | –
9 | COC(=O)CN(c1ccc([Si](C)(C)O)cc1)S(=O)(=O)c1ccccc1 | 2.79 | 1.4 | – | – | Not Active | Not Active | – | – | –
10 | C[Si](C)(O)c1ccc(N(CCc2ccccc2)S(=O)(=O)c2ccccc2)cc1 | 4.32 | 14 | > 30 | > 30 | – | – | – | – | –
11 | O=C(O)c1ccc(N(CC(F)(F)F)S(=O)(=O)c2ccccc2)cc1 | – | – | – | – | Not Active | Not Active | Not Active | – | –
12 | COCCN(c1ccc([Si](C)(C)O)cc1)S(=O)(=O)c1ccccc1 | 2.81 | 4.2 | – | – | Not Active | Not Active | – | – | –
